MC4R antagonist: blocks human MC4R cAMP signaling; MC4R-expressing cells, MTII-stimulated cAMP, LANCE TR-FRET; inhibition, % at 6.5 µM; 360,000 compounds, 0.48% hits; P32245;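 active = inhibition above its plate's cutoff, the mean of tested wells on that plate plus 3 SD, cut at about 29% in these data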
Target sequence (P32245 whole entry, looked up): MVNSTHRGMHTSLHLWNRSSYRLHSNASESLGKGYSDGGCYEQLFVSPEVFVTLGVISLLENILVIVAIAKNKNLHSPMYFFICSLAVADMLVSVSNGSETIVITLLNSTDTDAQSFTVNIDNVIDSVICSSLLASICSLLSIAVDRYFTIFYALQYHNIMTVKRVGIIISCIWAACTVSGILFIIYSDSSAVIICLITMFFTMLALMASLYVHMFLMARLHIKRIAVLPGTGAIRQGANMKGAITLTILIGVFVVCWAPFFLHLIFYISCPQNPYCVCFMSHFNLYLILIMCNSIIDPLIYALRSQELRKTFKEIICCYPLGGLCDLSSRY
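Material: U2OS-MC4R stable cell line | Reagent: Melanotan II challenge after compound preincubation | Doses: One concentration, 6.5 µM nominal | Incubation: 30-min compound preincubation, 1-h Melanotan II challenge, 1-h detection, room temperature | Signal: TR-FRET cAMP assay | Replicates: One well per compound, no replicates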
MC4R ag barr: activates human MC4R beta-arrestin recruitment; U2OS MC4R beta-arrestin complementation, luminescence; percent of melanotan II response, DMSO zero; activation, % at 8.9 µM; 360,000 compounds, 0.98% hits;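 active = activation above a per-plate cutoff, the mean activation of sample wells on that plate plus 3 SD, cut at about 8% in these data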
A1 inh: inhibitors of the anti-apoptotic protein A1, read as caspase activation. caspase activation, % (concentration not given with the values). AID 2462. MEF A1-2A-BIM cells, Caspase-Glo 3/7 luminescence, 3 h; percent of clofoctol response, vehicle zero. 330,000 compounds, 0.066% hits;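 active = over half of replicate activation scores above 10%, or exactly half above 10 with the replicate mean above 10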
UPR CHOP act: apoptotic UPR (CHOP) activation; CHO-CHOP luciferase reporter, luminescence; percent of tunicamycin response over DMSO baseline; AID 449763; 330,000 compounds, 0.34% hits; activation, % at 10 µM;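 active = at 10 µM dose, activation of 40% or more, normalized to positive control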
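Assay system: CHO cells with stable CHOP pathway luciferase reporter; Buffer or medium: F12 plus 10% serum; Times: 16-18 h cell attachment, then 6 h compound exposure, 37 °C; Signal: luciferase luminescence; Read-out basis: percent activation relative to tunicamycin control; Control set: tunicamycin high control, DMSO low control.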
UPR XBP1 act: adaptive UPR (XBP1) activation. CHO-XBP1 luciferase reporter, IRE1-XBP1 UPR activation, luminescence; percent of tunicamycin response, DMSO as zero. activation, % at 20 µM. 330,000 compounds, 0.33% hits;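 active = versus positive control, 20 µM dose yields 30% or more activation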
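Assay system: IRE1-XBP1 luciferase reporter CHO line. Input: 1000 cells/well. Buffer or medium: F12 with 10% serum. Doses: 20 µM, 1% DMSO. Times: overnight seeding at 37 °C, 6 h compound treatment at 37 °C. Technique: Steady-Glo luciferase glow luminescence, 10 min after reagent addition.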
MC4R barr conf: human MC4R beta-arrestin agonism confirmation; shares compounds with MC4R ag barr; U2OS MC4R beta-arrestin recruitment, luminescence; scaled DMSO 0%, Melanotan II 100%; activation, % at 8.9 µM; 2,400 compounds, 31% hits;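 active = mean activation across replicates above the hit cutoff set in the earlier primary screen, cut at about 8% in these data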
MOR DOR agonist: OPRM1-OPRD1 heterodimer agonism counter-screen; 2,400 compounds, 5.8% hits; shares compounds with MC4R ag barr; U2OS PathHunter beta-arrestin, beta-gal luminescence; percent of deltorphin B response, DMSO zero; activation, % at 9.2 µM;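 active = mean activation across replicates exceeds the hit threshold derived in the earlier primary screen, cut at about 18% in these data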
Large screens that a line does not name were inactive (follow-up assays come after a bar, where shown). Compounds with a hit are over-represented: about 2% of the library has one in this group of screens.

COc1ccc(-c2nc(=S)c3ccc4ccccc4c3[nH]2)cc1	MC4R ag barr 12 (no result: A1 inh, UPR CHOP act, UPR XBP1 act) | MC4R barr conf inactive | MOR DOR agonist inactive
COc1ccc(/C=C/c2nc3ccccc3c(=O)o2)cc1	none
N#Cc1c2ccc(OCC(=O)NCc3ccco3)cc2n2ccccc12	MC4R ag barr 14 | MC4R barr conf inactive | MOR DOR agonist inactive
CS(=O)(=O)c1ccc(Sc2nc3ccccc3[nH]2)c([N+](=O)[O-])c1	none
N#Cc1c(NC(=O)CSc2ncccn2)oc(-c2ccccc2)c1-c1ccccc1	none
Cc1c(Cl)cccc1NC(=O)Cn1nnc(C(=O)NCc2cccs2)c1N	none
Cc1ccc2c(c1)c1c3n2CCCNC3CCC1 (centres undefined)	none
CC(C)(C)CC(C)(C)c1ccc(OCCOCC[N+](C)(C)Cc2ccccc2)cc1	MC4R ag barr 12 | MC4R barr conf 35 | MOR DOR agonist inactive
CC(=O)c1ccc(OCc2cc(C(=O)NCCc3ccc(Cl)cc3)no2)cc1	MC4R ag barr 14 | MC4R barr conf inactive | MOR DOR agonist inactive
CC(=O)Nc1cc(-c2ccccc2)cn2c(-c3ccc(F)cc3)cnc12	MC4R ag barr 26 (no result: A1 inh, UPR CHOP act, UPR XBP1 act) | MC4R barr conf 27 | MOR DOR agonist inactive
COc1ccc(OCC(=O)Nc2cc3oc4ccccc4c3cc2OC)cc1	MC4R ag barr 38 | MC4R barr conf 12 | MOR DOR agonist inactive
